Results taken from ChEMBL document CHEMBL1128448, “Synthesis and antifungal activity of new azole derivatives containing an N-acylmorpholine ring” (1995).
In brackets after ≈: the same amount, converted by molar mass.

Experiments:
Candida albicans [1] = test: Evaluation of In vitro antifungal activity against Candida albicans 406 by broth macro dilution method; format: functional
Method in brief: (§1)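 Yeast MIC and MFC by broth macrodilution per NCCLS M27-P in RPMI-1640 buffered with 0.165 M MOPS. Fluconazole in sterile water, other drugs in DMSO. C. parapsilosis ATCC 22019 is the reference strain in each run. MIC is the lowest concentration with turbidity ≤ the 80% inhibition standard. For MFC, 0.04 mL from clear tubes is plated on Sabouraud agar; MFC is the lowest concentration giving ≤1 colony.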

Microsporum canis = test: In vitro evaluation of minimum inhibitory concentration against Microsporum canis 47; format: functional; details: Microsporum canis; read-out: MIC
Method in brief: (§2)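 Stocks are 800 μg/mL in 50% ethanol. Each plate gets 10 μL of inoculum at 10^5 cfu/mL. Incubation at 25 °C, 48 h for yeasts and 120 h for dermatophytes and molds. Organisms are ATCC strains or clinical isolates.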

Candida albicans [2] = test: Evaluation of In vitro antifungal activity against Candida albicans C52 by broth macro dilution method; format: functional; method in brief: as §1
Kluyveromyces marxianus [3] = test: Evaluation of In vitro antifungal activity against Candida pseudotropicalis ATCC 28838 by broth macro dilution method; format: functional; method in brief: as §1
Candida albicans [4] = test: Evaluation of […] antifungal activity against Candida albicans 60 by broth macro dilution method; format: functional; method in brief: as §1
Trichophyton benhamiae = test: In vitro evaluation of minimum inhibitory concentration against Trichophyton mentagrophytes 23; format: functional, Arthroderma benhamiae; details: Trichophyton benhamiae; read-out: MIC; method in brief: as §2
Cryptococcus neoformans [5] = test: Evaluation of In vitro antifungal activity against Cryptococcus neoformans 87 by broth macro dilution method; format: functional; method in brief: as §1
Pichia kudriavzevii [6] = test: Evaluation of In vitro antifungal activity against Candida krusei 70 by broth macro dilution method; format: functional; method in brief: as §1
Mus sp. [7] = test: In vivo evaluation of % survival rate after peroral administration on 5th day at dose 0.5 mg/kg; format: functional; details: route oral
[8] = system: Meyerozyma guilliermondii; test: Evaluation of In vitro antifungal activity against Candida guilliermondii 26 by broth macro dilution method; format: functional; method in brief: as §1
Candida albicans [9] = test: Evaluation of In vitro antifungal activity against Candida albicans 2.01 by broth macro dilution method; format: functional; method in brief: as §1
Mus musculus = test: In vivo evaluation of % survival rate after peroral administration on 7th day at dose 0.5 mg/kg; format: functional; details: Mus musculus, po
Candida albicans [10] = test: Evaluation of In vitro antifungal activity against Candida albicans 76 by broth macro dilution method; format: functional; method in brief: as §1
Mus sp. [11] = test: In vivo evaluation of % survival rate after peroral administration on 7th day at dose 1 mg/kg; format: functional; details: Mus sp., po
Candida parapsilosis [12] = test: Evaluation of In vitro antifungal activity against Candida parapsilosis 2.07 by broth macro dilution method; format: functional; details: Lodderomyces parapsilosis; method in brief: as §1
Mus sp. [13] = test: In vivo evaluation of % survival rate after peroral administration on 5th day at dose 1 mg/kg; format: functional; details: Mus sp., po
Candida albicans [14] = test: Evaluation of In vitro antifungal activity against Candida albicans 60 by broth macro dilution method
[15] = system: Meyerozyma guilliermondii; test: In vitro evaluation of minimum inhibitory concentration against Candida guilliermondii 26; format: functional; details: Meyerozyma guilliermondii; read-out: MIC; method in brief: as §2
Mus sp. [16] = test: In vivo evaluation of % survival rate after peroral administration on 9th day at dose 1 mg/kg; format: functional; details: Mus sp., po
Pichia kudriavzevii [17] = test: In vitro evaluation of minimum inhibitory concentration against Candida krusei 70; format: functional; details: Pichia kudriavzevii; read-out: MIC; method in brief: as §2
Aspergillus niger = test: In vitro evaluation of minimum inhibitory concentration against Aspergillus niger 18; format: functional; details: Aspergillus niger; read-out: MIC; method in brief: as §2
Candida albicans [18] = test: Evaluation of In vitro antifungal activity against Candida albicans 31 by broth macro dilution method; format: functional; method in brief: as §1
Mus sp. [19] = test: In vivo evaluation of % survival rate after peroral administration on 3rd day at dose 1 mg/kg; format: functional; details: Mus sp., po
Candida parapsilosis [20] = test: Evaluation of In vitro antifungal activity against Candida parapsilosis ATCC 22019 by broth macro dilution method; format: functional; details: Lodderomyces parapsilosis; method in brief: as §1
Candida parapsilosis [21] = test: In vitro evaluation of minimum inhibitory concentration against Candida parapsilosis 61; format: functional; details: Lodderomyces parapsilosis; read-out: MIC; method in brief: as §2
Candida tropicalis = test: Evaluation of In vitro antifungal activity against Candida tropicalis 50 by broth macro dilution method; format: functional; method in brief: as §1
Nakaseomyces glabratus = test: Evaluation of In vitro antifungal activity against Torulopsis glabrata 78 by broth macro dilution method; format: functional; method in brief: as §1
Trichophyton rubrum = test: In vitro evaluation of minimum inhibitory concentration against Trichophyton rubrum 90; format: functional; details: Trichophyton rubrum; read-out: MIC; method in brief: as §2
Pichia kudriavzevii [22] = test: Evaluation of In vitro antifungal activity against Candida krusei C64 by broth macro dilution method; format: functional; method in brief: as §1
Candida albicans [23] = test: In vitro evaluation of minimum inhibitory concentration against Candida albicans 76; format: functional; details: Candida albicans; read-out: MIC; method in brief: as §2
Mus sp. [24] = test: In vivo evaluation of % survival rate after peroral administration on 3rd day at dose 0.5 mg/kg; format: functional; details: route oral
Cryptococcus neoformans [25] = test: Evaluation of In vitro antifungal activity against Cryptococcus neoformans 74 by broth macro dilution method; format: functional; method in brief: as §1
Kluyveromyces marxianus [26] = test: Evaluation of In vitro antifungal activity against yeasts by broth macro dilution method; format: functional; method in brief: as §1
Rattus norvegicus = test: In vivo evaluation of antifungal activity against vaginal candidosis in rat at dose 0.25 mg/kg on 15th day; format: functional
Method in brief: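 Groups of 10 female Wistar rats given estradiol 25 mg/kg sc on day -5, infected intravaginally with C. albicans by sterile swab on day 0; infection confirmed on day 3 by swab culture (TSB, then Sabouraud agar). Oral dosing once daily on days 3, 4, 5; vehicle controls. Vaginal swabs cultured on days 10 and 15; read-out % cured (culture-negative).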

Aspergillus fumigatus = test: In vitro evaluation of minimum inhibitory concentration against Aspergillus fumigatus 33; format: functional; details: Aspergillus fumigatus; read-out: MIC; method in brief: as §2
Candida albicans [27] = test: Evaluation of In vitro antifungal activity against Candida albicans C56 by broth macro dilution method; format: functional; method in brief: as §1
Candida parapsilosis [28] = test: Evaluation of In vitro antifungal activity against Candida parapsilosis ATCC 141095 by broth macro dilution method; format: functional; details: Lodderomyces parapsilosis; method in brief: as §1
Candida parapsilosis [29] = test: Evaluation of In vitro antifungal activity against Candida parapsilosis C292 by broth macro dilution method; format: functional; details: Lodderomyces parapsilosis; method in brief: as §1
Candida parapsilosis [30] = test: Evaluation of In vitro antifungal activity against Candida parapsilosis C74 by broth macro dilution method; format: functional; details: Lodderomyces parapsilosis; method in brief: as §1
Aspergillus flavus = test: In vitro evaluation of minimum inhibitory concentration against Aspergillus flavus 19; format: functional; details: Aspergillus flavus; read-out: MIC; method in brief: as §2
Candida albicans [31] = test: Evaluation of In vitro antifungal activity against Candida albicans ATCC 10231 by broth macro dilution method; format: functional; method in brief: as §1
Mus sp. [32] = test: In vivo evaluation of % survival rate after peroral administration on 9th day at dose 0.5 mg/kg; format: functional; details: Mus sp., po

`OC(Cn1cncn1)(Cn1cncn1)c1ccc(F)cc1F` [FLUCONAZOLE] was tested, and the MFC (Candida albicans [1]) was > 64 µg/mL, the MIC (Candida albicans [1]) was 0.25 µg/mL (≈ 0.816 µM) and the MIC (Microsporum canis) was > 80 µg/mL. The MFC (Candida albicans [2]) was > 64 µg/mL, the MIC (Candida albicans [2]) was 0.25 µg/mL (≈ 0.816 µM) and the MFC (Kluyveromyces marxianus [3]) was 32 µg/mL (≈ 104 µM). For the same compound, the MIC (Candida albicans [4]) was 0.5 µg/mL (≈ 1.63 µM), the MIC (Trichophyton benhamiae) was > 80 µg/mL and the MFC (Cryptococcus neoformans [5]) was > 64 µg/mL. For the same compound, the MIC (Cryptococcus neoformans [5]) was 8 µg/mL (≈ 26.1 µM), the MFC (Pichia kudriavzevii [6]) was > 64 µg/mL and the MIC (Pichia kudriavzevii [6]) was 32 µg/mL (≈ 104 µM). For the same compound, the survival at 0.5 mg/kg (Mus sp. [7]) was 90%, the MIC [8] was 8 µg/mL (≈ 26.1 µM) and the MFC (Candida albicans [9]) was > 64 µg/mL. For the same compound, the MIC (Candida albicans [9]) was 1 µg/mL (≈ 3.27 µM), the survival at 0.5 mg/kg (Mus musculus) was 20% and the MFC (Candida albicans [10]) was > 64 µg/mL. The MIC (Candida albicans [10]) was 0.25 µg/mL (≈ 0.816 µM), the survival at 1 mg/kg (Mus sp. [11]) was 52% and the MFC (Candida parapsilosis [12]) was > 64 µg/mL. For the same compound, the MIC (Candida parapsilosis [12]) was 1 µg/mL (≈ 3.27 µM), the survival at 1 mg/kg (Mus sp. [13]) was 96% and the MFC (Candida albicans [14]) was > 64 µg/mL. The MIC [15] was 10 µg/mL (≈ 32.7 µM), the survival at 1 mg/kg (Mus sp. [16]) was 6% and the MIC (Pichia kudriavzevii [17]) was > 80 µg/mL. For the same compound, the MIC (Aspergillus niger) was > 80 µg/mL, the MFC (Candida albicans [18]) was > 64 µg/mL and the MIC (Candida albicans [18]) was 0.25 µg/mL (≈ 0.816 µM). The survival at 1 mg/kg (Mus sp. [19]) was 100%, the MFC (Candida parapsilosis [20]) was > 64 µg/mL and the MIC (Candida parapsilosis [20]) was 4 µg/mL (≈ 13.1 µM). For the same compound, the MIC (Candida parapsilosis [21]) was 20 µg/mL (≈ 65.3 µM), the MFC (Candida tropicalis) was > 64 µg/mL and the MIC (Candida tropicalis) was 8 µg/mL (≈ 26.1 µM). For the same compound, the MFC (Nakaseomyces glabratus) was > 64 µg/mL, the MIC (Nakaseomyces glabratus) was 32 µg/mL (≈ 104 µM) and the MIC (Trichophyton rubrum) was > 80 µg/mL. For the same compound, the MFC (Pichia kudriavzevii [22]) was > 64 µg/mL, the MIC (Pichia kudriavzevii [22]) was 64 µg/mL (≈ 209 µM) and the MIC (Candida albicans [23]) was 40 µg/mL (≈ 131 µM). The survival at 0.5 mg/kg (Mus sp. [24]) was 100%, the MFC (Cryptococcus neoformans [25]) was 1 µg/mL (≈ 3.27 µM) and the MIC (Cryptococcus neoformans [25]) was 0.5 µg/mL (≈ 1.63 µM). For the same compound, the MIC (Kluyveromyces marxianus [26]) was 0.5 µg/mL (≈ 1.63 µM), the Cure rate (Rattus norvegicus) was 25% and the MIC (Aspergillus fumigatus) was > 80 µg/mL. For the same compound, the MFC (Candida albicans [27]) was > 64 µg/mL, the MIC (Candida albicans [27]) was 0.5 µg/mL (≈ 1.63 µM) and the MFC (Candida parapsilosis [28]) was > 64 µg/mL. The MIC (Candida parapsilosis [28]) was 2 µg/mL (≈ 6.53 µM), the MFC (Candida parapsilosis [29]) was > 64 µg/mL and the MIC (Candida parapsilosis [29]) was 1 µg/mL (≈ 3.27 µM). For the same compound, the MFC (Candida parapsilosis [30]) was 2 µg/mL (≈ 6.53 µM), the MIC (Candida parapsilosis [30]) was 0.25 µg/mL (≈ 0.816 µM) and the MIC (Aspergillus flavus) was > 80 µg/mL. For the same compound, the MFC (Candida albicans [31]) was > 64 µg/mL, the MIC (Candida albicans [31]) was 2 µg/mL (≈ 6.53 µM) and the survival at 0.5 mg/kg (Mus sp. [32]) was 10%.
